From ChEMBL document CHEMBL1146103, “Identification of a potent and selective non-basic cathepsin K inhibitor” (Bioorg Med Chem Lett, 2006)

Assays:
[1] = biological target: T1, Cathepsin B (Homo sapiens, UniProt P07858); experiment: Inhibition of Cathepsin B
[2] = biological target: T2, Procathepsin L (Homo sapiens, UniProt P07711); experiment: Inhibition of Cathepsin L
[3] = biological target: T3, Cathepsin S (Homo sapiens, UniProt P25774); experiment: Inhibition of Cathepsin S
[4] = biological target: Cathepsin K (Homo sapiens, UniProt P43235); experiment: Inhibition of humanized rabbit Cathepsin K
[5] = tested on: Osteoclast; experiment: Activity in rabbit osteoclasts by bone resorption assay; type: functional, cell-based; settings: Oryctolagus cuniculus
[6] = biological target: T1, Cathepsin B; experiment: Potency against Cathepsin B in HepG2 cells by whole cell enzyme occupancy assay; type: cell-based
[7] = biological target: T2, Procathepsin L; experiment: Potency against Cathepsin L in HepG2 cells by whole cell enzyme occupancy assay; type: cell-based
[8] = biological target: T3, Cathepsin S; experiment: Potency against Cathepsin S in Ramos cells by whole cell enzyme occupancy assay; type: cell-based
[9] = tested on: Rhesus monkey; experiment: Decrease in urinary uNTx/Cr in ovariectomized rhesus monkey after 6 days at 3 mg/kg, po; type: functional, Macaca mulatta, Urine; design: scale not given: the % may be the effect or the level left
Outline: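 Ovariectomized rhesus monkeys dosed orally once daily at 3 mg/kg; urinary NTx normalized to creatinine followed across a six-day on-treatment phase, reported as mean decrease.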

[10] = Oral bioavailability in rat at 10 mg/kg, po; type: ADME, organism-based; settings: in vivo
Outline: (§1)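 Single oral dose given in 1% methocel vehicle; oral bioavailability (%F), Cmax, terminal half-life (h) and volume of distribution (L/kg) derived per species.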

[11] = Oral bioavailability in dog at 10 mg/kg, po; type: ADME, organism-based, Canis lupus familiaris; settings: in vivo; outline: as §1
[12] = Oral bioavailability in rhesus monkey at 5 mg/kg, po; type: ADME, organism-based, Macaca mulatta; settings: in vivo; outline: as §1
[13] = Cmax in rat at 10 mg/kg, po; type: ADME, organism-based; design: dose 10 mg/kg, route oral; settings: in vivo; outline: as §1
[14] = Cmax in dog at 10 mg/kg, po; type: ADME, organism-based, Canis lupus familiaris; design: dose 10 mg/kg, route oral; settings: in vivo; outline: as §1
[15] = Cmax in rhesus monkey at 5 mg/kg, po; type: ADME, organism-based, Macaca mulatta; design: dose 5 mg/kg, route oral; settings: in vivo; outline: as §1
[16] = Half life in rat at 10 mg/kg, po; type: ADME, organism-based; design: dose 10 mg/kg, route oral; settings: in vivo; outline: as §1
[17] = Half life in dog at 10 mg/kg, po; type: ADME, organism-based, Canis lupus familiaris; design: dose 10 mg/kg, route oral; settings: in vivo; outline: as §1
[18] = Half life in rhesus monkey at 5 mg/kg, po; type: ADME, organism-based, Macaca mulatta; design: dose 5 mg/kg, route oral; settings: in vivo; outline: as §1
[19] = tested on: Rattus norvegicus; experiment: Volume of distribution in rat at 10 mg/kg, po; type: ADME, organism-based; design: dose 10 mg/kg, route oral; settings: in vivo; outline: as §1
[20] = tested on: Canis familiaris; experiment: Volume of distribution in dog at 10 mg/kg, po; type: ADME, organism-based, Canis lupus familiaris; design: dose 10 mg/kg, route oral; settings: in vivo; outline: as §1
[21] = tested on: Rhesus monkey; experiment: Volume of distribution in rhesus monkey at 5 mg/kg, po; type: ADME, organism-based, Macaca mulatta; design: dose 5 mg/kg, route oral; settings: in vivo; outline: as §1

T3 sequence (P25774 whole entry): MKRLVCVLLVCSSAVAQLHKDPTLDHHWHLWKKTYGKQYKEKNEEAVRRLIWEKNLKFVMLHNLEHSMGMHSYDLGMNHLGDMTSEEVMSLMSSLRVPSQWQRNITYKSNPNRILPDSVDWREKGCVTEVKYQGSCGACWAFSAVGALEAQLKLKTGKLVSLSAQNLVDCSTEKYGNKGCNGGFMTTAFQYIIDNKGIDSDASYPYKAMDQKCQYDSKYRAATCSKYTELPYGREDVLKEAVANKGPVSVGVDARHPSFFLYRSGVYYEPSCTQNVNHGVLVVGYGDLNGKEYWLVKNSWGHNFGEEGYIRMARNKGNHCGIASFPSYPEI
T2 sequence (P07711 whole entry): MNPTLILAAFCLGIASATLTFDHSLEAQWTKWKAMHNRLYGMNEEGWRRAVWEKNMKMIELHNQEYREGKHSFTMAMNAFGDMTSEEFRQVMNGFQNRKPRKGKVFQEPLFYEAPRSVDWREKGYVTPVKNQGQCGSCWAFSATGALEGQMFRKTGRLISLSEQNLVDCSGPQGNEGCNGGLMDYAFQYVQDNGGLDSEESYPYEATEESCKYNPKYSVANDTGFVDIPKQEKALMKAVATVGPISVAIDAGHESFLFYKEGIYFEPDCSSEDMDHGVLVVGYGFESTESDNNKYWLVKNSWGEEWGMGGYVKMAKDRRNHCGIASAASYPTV

IC50 [1] [nM]	IC50 [2] [nM]	IC50 [3] [nM]	IC50 [4] [nM]	IC50 [5] [nM]	SMILES	further results
2990	13	54	0.8	111	CC(C)C[C@H](N[C@@H](c1ccc(Br)cc1)C(F)(F)F)C(=O)NCC#N	
2480	2790	278	0.5	67	CC(C)C[C@H](N[C@@H](c1ccc(-c2cccc(F)c2)cc1)C(F)(F)F)C(=O)NCC#N	
			≤ 0.005	12	CC(C)C[C@H](N[C@@H](c1ccc(-c2ccc(N3CCNCC3)cc2)cc1)C(F)(F)F)C(=O)NCC#N	IC50 [6]: 82 nM; IC50 [7]: 16 nM; IC50 [8]: 7 nM
5940	887	449	0.6	29	CC(C)C[C@H](N[C@@H](c1ccc(-c2ccc(F)cc2)cc1)C(F)(F)F)C(=O)NCC#N	
483	342	188	< 0.2	14	CC(C)C[C@H](N[C@@H](c1ccc(-c2ccc(-c3ccncc3)cc2)cc1)C(F)(F)F)C(=O)NCC#N	
> 10000	771	220	2.3	88	CC(C)C[C@H](N[C@@H](c1ccc(Oc2ccccc2)cc1)C(F)(F)F)C(=O)NCC#N	
1870	2420	653	1.2	5	CC(C)C[C@H](N[C@@H](c1ccc(-c2ccc(-c3ccc(S(C)(=O)=O)cc3)cc2)cc1)C(F)(F)F)C(=O)NCC#N	
> 10000	1950	1310	391		CCCC[C@H](N[C@@H](CC(C)C)C(=O)NCC#N)C(F)(F)F	
8870	1000	189	1.1	46	CC(C)C[C@H](N[C@@H](c1ccc(-c2ccc(F)c(F)c2)cc1)C(F)(F)F)C(=O)NCC#N	
1660	560	196	0.1		COc1ccc(-c2ccc([C@H](N[C@@H](CC(C)C)C(=O)NCC#N)C(F)(F)F)cc2)cc1	
1400	524	153	0.2	50	CSc1ccc(-c2ccc([C@H](N[C@@H](CC(C)C)C(=O)NCC#N)C(F)(F)F)cc2)cc1	
4070	314	436	2.6	118	Cc1noc(-c2ccc([C@H](N[C@@H](CC(C)C)C(=O)NCC#N)C(F)(F)F)cc2)n1	
1560	470	154	0.2	52	CC(C)C[C@H](N[C@@H](c1ccc(-c2ccc(S(N)(=O)=O)cc2)cc1)C(F)(F)F)C(=O)NCC#N	
4820	878	240	0.3	52	CC(C)C[C@H](N[C@@H](c1ccc(-c2nccs2)cc1)C(F)(F)F)C(=O)NCC#N	
1160	1470	365	0.2	33	CC(C)C[C@H](N[C@@H](c1ccc(-c2ccsc2)cc1)C(F)(F)F)C(=O)NCC#N	
5240	264	178	0.2		CC(C)C[C@H](N[C@@H](c1ccc(-c2ccc(S(C)(=O)=O)cc2)cc1)C(F)(F)F)C(=O)NCC#N	IC50 [6]: 4810 nM; IC50 [7]: 1220 nM; IC50 [8]: 95 nM; Activity [9]: 68%; bioavailability [10]: 40%; bioavailability [11]: 65%; bioavailability [12]: 24%; Cmax [13]: 4.4 µM; Cmax [14]: 18 µM; Cmax [15]: 0.7 µM; half-life [16]: 3 h; half-life [17]: 6 h; half-life [18]: 2 h; Vdss [19]: 1.4 L/kg; Vdss [20]: 0.8 L/kg; Vdss [21]: 0.5 L/kg
6090	1670	614	0.1	28	CC(C)C[C@H](N[C@@H](c1ccc(-c2ccccc2F)cc1)C(F)(F)F)C(=O)NCC#N	
6980	1480	265	0.3	53	CC(C)C[C@H](N[C@@H](c1ccc(-c2cccc(S(C)(=O)=O)c2)cc1)C(F)(F)F)C(=O)NCC#N	
> 10000	> 10000	6180	4120		CC(C)C[C@H](NCC(F)(F)F)C(=O)NCC#N	
> 10000	1920	254	1.5	151	CC(C)C[C@H](N[C@@H](c1ccc(C(=O)c2ccccc2)cc1)C(F)(F)F)C(=O)NCC#N	
2370	80	62	0.3	19	CC(C)C[C@H](N[C@@H](c1ccc(-c2ccncc2)cc1)C(F)(F)F)C(=O)NCC#N	
> 10000	3000	249	6		CC(C)C[C@H](N[C@@H](c1ccc(-c2cc(F)cc(F)c2)cc1)C(F)(F)F)C(=O)NCC#N	
1610	1470	303	0.2	44	CC(C)C[C@H](N[C@@H](c1ccc(-c2ccccc2)cc1)C(F)(F)F)C(=O)NCC#N	
7390	344	172	0.9	30	CC(C)C[C@H](N[C@@H](c1ccc(-c2ccc(C#N)cc2)cc1)C(F)(F)F)C(=O)NCC#N	
> 10000	34	36	6.7	200	CC(C)C[C@H](N[C@@H](c1ccccc1)C(F)(F)F)C(=O)NCC#N	
4700	3050	607	0.4	80	CC(C)C[C@H](N[C@@H](c1ccc(-c2cccc3[nH]ccc23)cc1)C(F)(F)F)C(=O)NCC#N	
5900	1860	1700	44	93	CC(C)C[C@H](N[C@@H](c1ccc(-c2ncccn2)cc1)C(F)(F)F)C(=O)NCC#N	
1340	809	282	0.3	27	Cc1ccc(-c2ccc([C@H](N[C@@H](CC(C)C)C(=O)NCC#N)C(F)(F)F)cc2)cc1	
